# From ChEMBL document CHEMBL5154945, “Discovery and Optimization of Pyrrolopyrimidine Derivatives as Selective Disruptors of the Perinucleolar Compartment, a Marker of Tumor Progression toward Metastasis” (J Med Chem, 2022)
# Several values for one entry are separate records, joined by “and”; a condition that tells them apart may be missing. Equal values may be shown once.
# Experiments:
# PC-3M [1] = experiment: Anticancer activity in human PC-3M cells expressing PTB/GFP fusion protein assessed as perinucleolar compartment disassembly and measured after 24 hrs by Hoechst 33342 staining based microscopic method; assay type: functional, cell-based
# Outline: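 Imaged by high-content microscopy. Nuclei with PNC spots ≥3 and >0 scored positive. PNC prevalence % = PNC-positive nuclei/total nuclei ×100, normalized to DMSO (0% activity) and 0% PNC (−100%). IC50 from concentration-response.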
# MDA-MB-468 = experiment: Anticancer activity against human MDA-MB-468 cells assessed as cell growth inhibition; assay type: functional, cell-based; details: dose 1-100 µM, DDE = dose-dependent effect
# MDA-MB-231 = experiment: Anticancer activity against human MDA-MB-231 cells assessed as cell growth inhibition; assay type: functional, cell-based; details: dose 1-100 µM, DDE = dose-dependent effect
# SR = experiment: Anticancer activity against human SR cells assessed as cell growth inhibition; assay type: functional, cell-based; details: dose 1-100 µM, DDE = dose-dependent effect
# [2] = mouse, in vivo, ip, 50 mg/kg, 48 h
# [3] = Cytotoxicity against human PC-3M cells expressing PTB/GFP fusion protein assessed as reduction in ATP level and measured after 24 to 48 hrs by ATPlite luminescence assay; assay type: toxicity, cell-based
# SW-620 = experiment: Anticancer activity against human SW-620 cells assessed as cell growth inhibition; assay type: functional, cell-based; details: dose 1-100 µM, DDE = dose-dependent effect
# [4] = Clast in male C57BL/6 mouse at 50 mg/kg, ip at 48 hrs by LC-MS/MS analysis; details: in vivo
# RXF 393 = experiment: Anticancer activity against human RXF 393 cells assessed as cell growth inhibition; assay type: functional, cell-based; details: dose 1-100 µM, DDE = dose-dependent effect
# [5] = biological target: Muscarinic acetylcholine receptor M5 (Homo sapiens) (UniProt P08912); experiment: Binding affinity to M5 receptor (unknown origin) at 10000 nM by radioligand displacement assay relative to control
# in vitro = details: human, PC-3M cells expressing PTB/GFP fusion protein
# NCI-H460 = experiment: Anticancer activity against human NCI-H460 cells assessed as cell growth inhibition; assay type: functional, cell-based; details: dose 1-100 µM, DDE = dose-dependent effect
# [6] = biological target: D(1B) dopamine receptor (Homo sapiens) (UniProt P21918); experiment: Binding affinity to D5 receptor (unknown origin) at 10000 nM by radioligand displacement assay relative to control
# NCI-H23 = experiment: Anticancer activity against human NCI-H23 cells assessed as cell growth inhibition; assay type: functional, cell-based; details: dose 1-100 µM, DDE = dose-dependent effect
# SF-295 = experiment: Anticancer activity against human SF-295 cells assessed as cell growth inhibition; assay type: functional, cell-based; details: dose 1-100 µM, DDE = dose-dependent effect
# [7] = biological target: Sodium-dependent serotonin transporter (Homo sapiens) (UniProt P31645); experiment: Binding affinity to SERT receptor (unknown origin) at 10000 nM by radioligand displacement assay relative to control
# [8] = biological target: Sodium-dependent noradrenaline transporter (Homo sapiens) (UniProt P23975); experiment: Binding affinity to NET receptor (unknown origin) at 10000 nM by radioligand displacement assay relative to control
# MOLT-4 = experiment: Anticancer activity against human MOLT-4 cells assessed as cell growth inhibition; assay type: functional, cell-based; details: dose 1-100 µM, DDE = dose-dependent effect
# [9] = Tmax in female BALB/c mouse at 5 mg/kg, ip and measured upto 48 hrs by LC-MS/MS analysis; assay type: ADME, organism-based; details: in vivo
# Outline: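 Fed female BALB/c mice, about 6–8 weeks old and 25–30 g, received a single IP dose of 5 or 25 mpk in NMP/PEG400/HP-β-CD aqueous vehicle (0.5 mg/mL for the 5 mpk dose). Three mice per time point were sampled up to 48 h by retro-orbital bleed under isoflurane into K2EDTA. Plasma was spun at 2000 g, 4 °C, frozen at -80 °C, and assayed by LC/MS/MS.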
# MDA-MB-435 = experiment: Anticancer activity against human MDA-MB-435 cells assessed as cell growth inhibition; assay type: functional, cell-based; details: dose 1-100 µM, DDE = dose-dependent effect
# [10] = biological target: Muscarinic acetylcholine receptor M3 (Homo sapiens) (UniProt P20309); experiment: Binding affinity to M3 receptor (unknown origin) at 10000 nM by radioligand displacement assay relative to control
# HL-60(TB) = experiment: Anticancer activity against human HL-60(TB) cells assessed as cell growth inhibition; assay type: functional, cell-based; details: dose 1-100 µM, DDE = dose-dependent effect
# [11] = mouse, in vivo, ip, 50 mg/kg, 48 h; remark: listed apart in the source
# [12] = biological target: 5-hydroxytryptamine receptor 2B (Homo sapiens) (UniProt P41595); experiment: Binding affinity to 5-HT2B receptor (unknown origin) at 10000 nM by radioligand displacement assay relative to control
# SK-OV-3 = experiment: Anticancer activity against human SK-OV-3 cells assessed as cell growth inhibition; assay type: functional, cell-based; details: dose 1-100 µM, DDE = dose-dependent effect
# [13] = biological target: Alpha-2B adrenergic receptor (Homo sapiens) (UniProt P18089); experiment: Binding affinity to alpha2B receptor (unknown origin) at 10000 nM by radioligand displacement assay relative to control
# T47D = experiment: Anticancer activity against human T47D cells assessed as cell growth inhibition; assay type: functional, cell-based; details: dose 1-100 µM, DDE = dose-dependent effect
# [14] = Kinetic solubility of compound
# [15] = AUC (0 to 48 hrs) in female BALB/c mouse at 5 mg/kg, ip at 48 hrs by LC-MS/MS analysis; assay type: ADME, organism-based; design: time 48 hrs, dose 5 mg/kg, route ip; details: in vivo
# Outline: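 Fed female BALB/c mice, about 6–8 weeks old and 25–30 g, received a single IP dose. The vehicle was 5-10% NMP + 20% PEG400 + 70-75% (25% HP-β-CD in water), with the drug at 2.5/0.5 mg/mL. Blood was taken by retro-orbital puncture under isoflurane into K2EDTA tubes, 3 mice per time point, over 48 h. Plasma was prepared at 2000 g, 5 min, 4 °C, and measured by LC/MS/MS.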
# SNB-19 = experiment: Anticancer activity against human SNB-19 cells assessed as cell growth inhibition; assay type: functional, cell-based; details: dose 1-100 µM, DDE = dose-dependent effect
# TK-10 = experiment: Anticancer activity against human TK-10 cells assessed as cell growth inhibition; assay type: functional, cell-based; details: dose 1-100 µM, DDE = dose-dependent effect
# [16] = biological target: 5-hydroxytryptamine receptor 6 (Homo sapiens) (UniProt P50406); experiment: Binding affinity to 5-HT6 receptor (unknown origin) at 10000 nM by radioligand displacement assay relative to control
# PC-3M [17] = experiment: Cytotoxicity against human PC-3M cells expressing PTB/GFP fusion protein assessed as reduction in ATP level at 20 uM and measured after 24 to 48 hrs by ATPlite luminescence assay; assay type: toxicity, cell-based; details: time 24-48 hrs
# [18] = biological target: 5-hydroxytryptamine receptor 2A (Homo sapiens) (UniProt P28223); experiment: Binding affinity to 5-HT2A receptor (unknown origin) at 10000 nM by radioligand displacement assay relative to control
# HCT-116 = experiment: Anticancer activity against human HCT-116 cells assessed as cell growth inhibition; assay type: functional, cell-based; details: dose 1-100 µM, DDE = dose-dependent effect
# HCC 2998 = experiment: Anticancer activity against human HCC 2998 cells assessed as cell growth inhibition; assay type: functional, cell-based; details: dose 1-100 µM, DDE = dose-dependent effect
# [19] = biological target: 5-hydroxytryptamine receptor 5A (Homo sapiens) (UniProt P47898); experiment: Binding affinity to 5-HT5A receptor (unknown origin) at 10000 nM by radioligand displacement assay relative to control
# BT-549 = experiment: Anticancer activity against human BT-549 cells assessed as cell growth inhibition; assay type: functional, cell-based; details: dose 1-100 µM, DDE = dose-dependent effect
# CCRF-CEM = experiment: Anticancer activity against human CCRF-CEM cells assessed as cell growth inhibition; assay type: functional, cell-based; details: dose 1-100 µM, DDE = dose-dependent effect
# [20] = biological target: Alpha-2C adrenergic receptor (Homo sapiens, UniProt P18825); experiment: Binding affinity to alpha2C receptor (unknown origin) by radioligand displacement assay
# Chain of Alpha-2C adrenergic receptor (P18825 whole entry): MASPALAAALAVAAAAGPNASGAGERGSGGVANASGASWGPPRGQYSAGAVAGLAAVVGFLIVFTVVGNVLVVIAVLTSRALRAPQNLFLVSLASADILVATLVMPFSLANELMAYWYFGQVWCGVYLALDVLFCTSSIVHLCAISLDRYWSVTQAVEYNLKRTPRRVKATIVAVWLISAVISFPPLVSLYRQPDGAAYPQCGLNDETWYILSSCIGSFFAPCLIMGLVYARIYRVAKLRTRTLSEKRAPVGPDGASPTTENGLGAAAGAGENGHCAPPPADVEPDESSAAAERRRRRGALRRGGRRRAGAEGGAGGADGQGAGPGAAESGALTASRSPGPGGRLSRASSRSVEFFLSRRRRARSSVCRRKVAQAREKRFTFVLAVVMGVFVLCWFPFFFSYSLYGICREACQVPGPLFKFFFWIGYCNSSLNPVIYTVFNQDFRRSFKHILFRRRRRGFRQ
# Chain of 5-hydroxytryptamine receptor 2A (Homo sapiens) (P28223 whole entry): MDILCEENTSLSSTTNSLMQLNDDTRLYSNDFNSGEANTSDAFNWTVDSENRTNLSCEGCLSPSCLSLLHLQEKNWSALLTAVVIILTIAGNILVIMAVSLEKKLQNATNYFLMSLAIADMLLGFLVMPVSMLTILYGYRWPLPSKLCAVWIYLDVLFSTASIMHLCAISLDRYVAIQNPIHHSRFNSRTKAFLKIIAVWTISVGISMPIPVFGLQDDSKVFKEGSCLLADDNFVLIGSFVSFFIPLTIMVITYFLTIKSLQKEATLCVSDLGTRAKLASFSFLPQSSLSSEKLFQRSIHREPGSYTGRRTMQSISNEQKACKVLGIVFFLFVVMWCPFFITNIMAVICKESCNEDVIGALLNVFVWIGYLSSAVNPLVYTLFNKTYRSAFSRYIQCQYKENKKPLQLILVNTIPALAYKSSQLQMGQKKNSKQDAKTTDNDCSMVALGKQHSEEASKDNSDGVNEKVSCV
# Chain of D(1B) dopamine receptor (Homo sapiens) (P21918 whole entry): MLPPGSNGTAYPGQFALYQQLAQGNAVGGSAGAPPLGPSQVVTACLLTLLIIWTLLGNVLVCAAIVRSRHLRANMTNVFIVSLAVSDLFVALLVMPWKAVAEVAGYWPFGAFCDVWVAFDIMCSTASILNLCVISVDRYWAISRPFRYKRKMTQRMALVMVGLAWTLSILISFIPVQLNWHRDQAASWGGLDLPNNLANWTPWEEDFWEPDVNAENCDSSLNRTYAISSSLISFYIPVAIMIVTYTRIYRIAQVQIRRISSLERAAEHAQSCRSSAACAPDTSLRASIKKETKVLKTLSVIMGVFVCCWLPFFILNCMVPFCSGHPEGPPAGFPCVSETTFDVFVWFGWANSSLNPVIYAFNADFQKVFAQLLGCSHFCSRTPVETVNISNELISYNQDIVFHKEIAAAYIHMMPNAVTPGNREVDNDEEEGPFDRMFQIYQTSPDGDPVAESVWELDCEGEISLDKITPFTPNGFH
# Chain of Alpha-2B adrenergic receptor (Homo sapiens) (P18089 whole entry): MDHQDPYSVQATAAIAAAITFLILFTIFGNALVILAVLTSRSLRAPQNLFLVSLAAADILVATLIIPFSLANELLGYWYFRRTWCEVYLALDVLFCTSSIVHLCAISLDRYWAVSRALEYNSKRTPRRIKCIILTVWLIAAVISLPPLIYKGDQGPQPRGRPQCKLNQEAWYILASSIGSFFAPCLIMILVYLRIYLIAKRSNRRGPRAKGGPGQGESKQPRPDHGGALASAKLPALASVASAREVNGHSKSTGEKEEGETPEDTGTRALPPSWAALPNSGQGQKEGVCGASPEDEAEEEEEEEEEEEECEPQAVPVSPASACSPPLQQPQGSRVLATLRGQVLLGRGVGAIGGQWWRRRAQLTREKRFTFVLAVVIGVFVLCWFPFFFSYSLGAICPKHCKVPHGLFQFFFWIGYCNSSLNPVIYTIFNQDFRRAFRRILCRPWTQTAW
# Chain of 5-hydroxytryptamine receptor 6 (Homo sapiens) (P50406 whole entry, the tested form may be a part): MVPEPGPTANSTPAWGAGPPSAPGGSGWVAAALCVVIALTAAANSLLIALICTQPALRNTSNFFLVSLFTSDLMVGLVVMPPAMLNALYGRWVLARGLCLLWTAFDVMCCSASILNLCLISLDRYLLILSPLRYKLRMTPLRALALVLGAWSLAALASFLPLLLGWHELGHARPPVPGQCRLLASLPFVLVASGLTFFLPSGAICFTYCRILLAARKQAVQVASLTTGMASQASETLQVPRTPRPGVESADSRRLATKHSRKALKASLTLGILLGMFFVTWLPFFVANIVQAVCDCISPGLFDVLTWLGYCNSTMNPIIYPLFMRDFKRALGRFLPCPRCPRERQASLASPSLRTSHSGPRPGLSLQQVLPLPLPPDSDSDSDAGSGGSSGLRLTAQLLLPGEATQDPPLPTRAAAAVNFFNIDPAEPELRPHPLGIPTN
# Chain of Muscarinic acetylcholine receptor M5 (Homo sapiens) (P08912 whole entry, the tested form may be a part): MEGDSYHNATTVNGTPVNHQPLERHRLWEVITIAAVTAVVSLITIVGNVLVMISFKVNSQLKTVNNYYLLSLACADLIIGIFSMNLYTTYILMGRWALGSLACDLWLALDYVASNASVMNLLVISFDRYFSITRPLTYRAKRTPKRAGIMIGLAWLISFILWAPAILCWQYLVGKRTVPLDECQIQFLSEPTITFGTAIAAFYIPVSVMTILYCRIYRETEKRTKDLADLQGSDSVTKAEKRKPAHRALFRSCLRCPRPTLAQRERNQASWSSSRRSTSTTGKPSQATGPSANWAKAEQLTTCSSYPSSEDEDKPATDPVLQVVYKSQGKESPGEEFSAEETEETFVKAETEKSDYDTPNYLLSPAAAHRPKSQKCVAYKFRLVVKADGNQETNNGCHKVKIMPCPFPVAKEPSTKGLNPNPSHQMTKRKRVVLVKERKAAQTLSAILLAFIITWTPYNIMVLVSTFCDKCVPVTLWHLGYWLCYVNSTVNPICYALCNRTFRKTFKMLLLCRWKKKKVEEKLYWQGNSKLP
# Chain of 5-hydroxytryptamine receptor 2B (Homo sapiens) (P41595 whole entry): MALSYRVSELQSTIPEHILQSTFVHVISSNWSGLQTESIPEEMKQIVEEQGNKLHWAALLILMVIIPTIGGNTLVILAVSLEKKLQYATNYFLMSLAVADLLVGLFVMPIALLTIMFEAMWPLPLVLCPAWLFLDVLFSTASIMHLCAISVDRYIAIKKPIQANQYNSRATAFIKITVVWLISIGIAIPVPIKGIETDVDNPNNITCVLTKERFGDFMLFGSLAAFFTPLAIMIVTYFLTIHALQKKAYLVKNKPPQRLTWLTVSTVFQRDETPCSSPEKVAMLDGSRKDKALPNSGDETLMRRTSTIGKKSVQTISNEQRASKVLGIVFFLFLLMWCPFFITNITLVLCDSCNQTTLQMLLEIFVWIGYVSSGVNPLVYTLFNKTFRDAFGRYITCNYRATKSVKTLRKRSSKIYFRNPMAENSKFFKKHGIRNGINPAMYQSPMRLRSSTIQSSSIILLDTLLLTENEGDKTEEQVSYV
# Chain of Sodium-dependent noradrenaline transporter (Homo sapiens) (P23975 whole entry): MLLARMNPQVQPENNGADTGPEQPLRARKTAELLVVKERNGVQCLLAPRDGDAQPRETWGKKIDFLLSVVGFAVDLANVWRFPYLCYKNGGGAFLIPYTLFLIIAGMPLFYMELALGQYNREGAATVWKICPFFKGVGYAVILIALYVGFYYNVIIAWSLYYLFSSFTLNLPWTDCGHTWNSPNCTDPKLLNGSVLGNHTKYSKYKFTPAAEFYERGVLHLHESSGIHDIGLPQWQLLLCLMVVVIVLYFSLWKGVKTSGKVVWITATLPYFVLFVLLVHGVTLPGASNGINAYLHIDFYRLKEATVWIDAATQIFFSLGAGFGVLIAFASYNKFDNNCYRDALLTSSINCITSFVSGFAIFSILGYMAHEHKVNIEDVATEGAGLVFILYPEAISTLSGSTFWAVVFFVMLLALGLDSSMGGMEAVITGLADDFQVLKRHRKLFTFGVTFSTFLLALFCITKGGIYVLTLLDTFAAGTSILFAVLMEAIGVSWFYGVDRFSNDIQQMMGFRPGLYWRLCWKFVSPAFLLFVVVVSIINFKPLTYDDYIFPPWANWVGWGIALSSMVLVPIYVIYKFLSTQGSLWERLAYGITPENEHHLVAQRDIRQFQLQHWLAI
# Chain of 5-hydroxytryptamine receptor 5A (Homo sapiens) (P47898 whole entry): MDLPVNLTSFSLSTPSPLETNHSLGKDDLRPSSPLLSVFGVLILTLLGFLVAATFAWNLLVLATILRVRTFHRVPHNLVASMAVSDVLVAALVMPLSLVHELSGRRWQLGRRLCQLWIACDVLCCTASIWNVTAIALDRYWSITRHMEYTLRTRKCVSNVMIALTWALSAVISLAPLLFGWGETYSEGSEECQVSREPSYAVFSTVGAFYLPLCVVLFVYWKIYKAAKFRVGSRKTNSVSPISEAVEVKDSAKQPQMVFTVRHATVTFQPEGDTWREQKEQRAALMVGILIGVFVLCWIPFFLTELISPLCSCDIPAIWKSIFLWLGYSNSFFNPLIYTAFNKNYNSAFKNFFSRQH
# Chain of Muscarinic acetylcholine receptor M3 (Homo sapiens) (P20309 whole entry, looked up): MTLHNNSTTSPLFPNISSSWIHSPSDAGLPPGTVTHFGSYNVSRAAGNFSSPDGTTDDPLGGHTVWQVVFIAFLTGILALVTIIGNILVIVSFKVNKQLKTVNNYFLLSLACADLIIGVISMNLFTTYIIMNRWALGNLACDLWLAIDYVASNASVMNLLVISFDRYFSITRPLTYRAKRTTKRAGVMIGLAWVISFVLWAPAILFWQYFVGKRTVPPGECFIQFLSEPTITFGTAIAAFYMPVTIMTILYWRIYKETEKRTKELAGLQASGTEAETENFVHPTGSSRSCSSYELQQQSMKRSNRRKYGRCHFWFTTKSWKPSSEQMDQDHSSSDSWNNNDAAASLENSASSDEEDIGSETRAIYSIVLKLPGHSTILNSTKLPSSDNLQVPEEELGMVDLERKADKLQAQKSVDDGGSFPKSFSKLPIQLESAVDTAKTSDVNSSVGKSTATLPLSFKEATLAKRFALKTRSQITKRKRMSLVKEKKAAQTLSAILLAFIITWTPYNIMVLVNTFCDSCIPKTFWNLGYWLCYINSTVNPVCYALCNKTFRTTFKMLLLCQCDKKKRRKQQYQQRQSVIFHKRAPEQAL
smiles,measurement,setting,value
N=c1c2c(-c3ccccc3)c(-c3ccccc3)n(Cc3ccccc3)c2ncn1[C@H]1CC[C@H](O)CC1 [ML-246],IC50,PC-3M [1]; read-out: IC50,200 nM
same,IC50,PC-3M [1]; read-out: pIC50 (converted),178 nM
same,Activity,MDA-MB-468,Dde
same,Activity,MDA-MB-231,Dde
same,Activity,SR,Dde
same,beta t1/2,[2],16.4 min
same,IC50,[3],7650 nM
same,Activity,SW-620,Dde
same,concentration at 48 h,[4],1320 nM
same,Activity,RXF 393,Dde
same,Activity,[5],< 50%
same,selectivity ratio,in vitro,38.3
same,Activity,NCI-H460,Dde
same,Activity,[6],< 50%
same,Activity,NCI-H23,Dde
same,Activity,SF-295,Dde
same,Activity,[7],< 50%
same,Activity,[8],< 50%
same,Activity,MOLT-4,Dde
same,Tmax,[9],15 min
same,Activity,MDA-MB-435,Dde
same,Activity,[10],< 50%
same,Activity,HL-60(TB),Dde
same,Tmax,[11],30 min
same,Activity,[12],< 50%
same,Activity,SK-OV-3,Dde
same,Activity,[13],< 50%
same,Activity,T47D,Dde
same,solubility kinetic,[14],> 99 µM and > 47 µg/mL
same,AUC,[15],6.08 µM·h
same,Activity,SNB-19,Dde
same,Activity,TK-10,Dde
same,Activity,[16],< 50%
same,Activity,PC-3M [17],Toxic
same,Activity,[18],< 50%
same,Activity,HCT-116,Dde
same,Activity,HCC 2998,Dde
same,Activity,[19],< 50%
same,Activity,BT-549,Dde
same,Activity,CCRF-CEM,Dde
same,Ki,[20],1210 nM
